A selection: hits, their analogues and other compounds. The true share with any hit is near 3.5%.
HIV Env fusion = inhibitors of HIV Env-mediated cell fusion. AID 651610. HeLa-JRFL Env/CEM21 cell fusion, luciferase. actives 1.1% (n = 360,000). inhibition, % at 12.3 µM;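 active = mean replicate inhibition score of at least 50 and every replicate individually at or above 50; inconclusive = only one of the two criteria met; inactive = mean below 50 and not all replicates reaching 50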;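 note: 0% = plate neutral controls and 100% = maraviroc near 300 nM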
PGC1a acetyl inh = modulators of PGC1a acetylation; inhibition, % at 15.6 µM; U2OS PGC1a acetylation, AlphaScreen anti-acetyl-lysine; with virally co-expressed GCN5 acetyltransferase; actives 0.17% (n = 350,000);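 active = every replicate shows inhibition of at least 40%; inconclusive = mean inhibition at least 40% but some replicate below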;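 note: 0% = neutral control wells and 100% = positive control wells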
rRNA inh HTS = inhibitors of bacterial rRNA selective over humanized ribosomes; E. coli WT GFP vs humanized-ribosome RFP mutants, fluorescence, 24 h; hits give low values; DMSO median 0, no signal -100; GFP signal change (wild-type ribosome), % (no concentration beside the values); actives 1.6% (n = 350,000);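 active = significant combined selectivity score with lowered wild-type GFP, culture density cut under 30%, mutant RFP and density less affected; inactive = any of these conditions unmet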
DENV2 CPE rescue = DENV2-induced cell death inhibition | DENV2-infected cells, cytopathic effect rescue, plate reader | CPE inhibition, % at 9.99 µM | actives 1.7% (n = 350,000) | AID 651640; in the data active = CPE inhibition above about 20%, passing the limit was not always enough; inconclusive = no clear call, values can overlap the other calls; tested in BHK-21 cells;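 note: 0% = median of neutral control wells and 100% = median of positive control wells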
FN deposit inh = fibronectin deposition inhibition | AH1F fibroblasts, Alexa488-fibronectin deposition fluorescence, overnight | inhibition, % at 12.6 µM | actives 0.086% (n = 350,000) | AID 743247;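 active = mean inhibition across replicates of 30% or more, regardless of how many single replicates reach that level; inconclusive = mean under 30% yet at least half of replicates reach 30%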;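 note: positive control wells lacked labelled fibronectin entirely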
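Measured by – fluorescence 485/525 nm · System – AH1F fibroblast monolayer, labelled fibronectin deposition · Amount – 10000 cells per well · Buffer or medium – serum-reduced DMEM (2% serum) · Doses – single dose, pinned · Also added – fluorescent fibronectin at 24 nM final · Schedule – 1 h cell attachment, overnight exposure to compound and label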
PglD inh = PglD (C. jejuni) enzyme inhibition; purified PglD enzyme, DTNB colorimetric CoA detection; inhibition, % at 12.5 µM; actives 0.098% (n = 360,000); AID 602405; in the data active = inhibition above about 16%, passing the limit was not always enough; inconclusive = no clear call, values can overlap the other calls
An asterisk follows results filed as active; ! = not active in a repeat; [ ] = remark or other dose.

How did Cc1ccc(S(=O)(=O)N(C)C[C@H]2OCCCC[C@H](C)Oc3ccc(NS(=O)(=O)c4ccc(F)cc4)cc3C(=O)N([C@H](C)CO)C[C@@H]2C)cc1 do in these assays?
HIV Env fusion: -42[16.7 µM]; PGC1a acetyl inh: -2; rRNA inh HTS: -2; DENV2 CPE rescue: -5; FN deposit inh: -5; PglD inh: 0

Results for CCCNC(=O)N(C)C[C@H]1Oc2ncc(/C=C/c3ccccc3)cc2C(=O)N([C@@H](C)CO)C[C@@H]1C ?
HIV Env fusion: -28[16.7 µM]; PGC1a acetyl inh: 1; rRNA inh HTS: -3; DENV2 CPE rescue: -13; PglD inh: 3

Results for COc1cccc(-c2ccc3n(c2=O)C[C@H]2[C@H](CO)[C@@H](C(=O)NCC4CC4)N(C(=O)NC(C)C)[C@@H]32)c1 ?
rRNA inh HTS: -1; DENV2 CPE rescue: 8; PglD inh: 3

How did O=C(Nc1cc(S(=O)(=O)N2CCCCC2)ccc1Cl)c1ccccc1NS(=O)(=O)c1ccc(F)cc1 do in these assays?
HIV Env fusion: 71*; DENV2 CPE rescue: -5; FN deposit inh: -5

What do the screens show for `O=C(C[C@H]1C[C@@H]2c3cc(NC(=O)C4CCC4)ccc3O[C@@H]2[C@@H](CO)O1)NCc1ccc2c(c1)OCO2`?
HIV Env fusion: 86*[16.7 µM]; PGC1a acetyl inh: -2; rRNA inh HTS: -5; DENV2 CPE rescue: -5; FN deposit inh: -1; PglD inh: 1

What do the screens show for `COc1ccc(S(=O)(=O)N[C@H]2CC[C@@H](CC(=O)NCCc3ccncc3)O[C@@H]2CO)cc1`?
HIV Env fusion: 13[16.7 µM]; PGC1a acetyl inh: -3; rRNA inh HTS: 2; DENV2 CPE rescue: 11; PglD inh: -2

How did O=C(O)CC(NC(=O)C12CC3CC(CC(C3)C1)C2)c1ccc(OC2CCCC2)cc1 (stereo not drawn) do in these assays?
HIV Env fusion: -7; PGC1a acetyl inh: -4; rRNA inh HTS: -2; DENV2 CPE rescue: 22*; FN deposit inh: -9; PglD inh: 7

Results for O=C(COc1cc2oc(=O)c3c(c2cc1Cl)CCC3)NCC1CCC(C(=O)O)CC1 (stereo not drawn) ?
HIV Env fusion: -1; rRNA inh HTS: 7; DENV2 CPE rescue: 5; FN deposit inh: 1

Results for COc1ccccc1CNC(=O)COC(=O)CSc1ccc(C)c(C)c1 ?
HIV Env fusion: 68*; PGC1a acetyl inh: -10; rRNA inh HTS: -6; DENV2 CPE rescue: -8; FN deposit inh: -2; PglD inh: -6

How did C[C@H]1CN([C@@H](C)CO)C(=O)c2cc(-c3ccccc3F)cnc2O[C@H]1CN(C)C do in these assays?
HIV Env fusion: -18[16.7 µM]; PGC1a acetyl inh: -6; rRNA inh HTS: 2; DENV2 CPE rescue: 8; FN deposit inh: 5; PglD inh: 5

How did COc1cc(O)c(C(CCN2CCCCC2)c2ccc(N(C)C)cc2)c(OC)c1 (stereo not drawn) do in these assays?
HIV Env fusion: 57*; rRNA inh HTS: 3; DENV2 CPE rescue: -2; FN deposit inh: -2; PglD inh: 6

Results for Oc1ccccc1CNc1ccc(Br)cn1 ?
PGC1a acetyl inh: 8; PglD inh: 3

How did Nc1nc(Nc2ccccc2)nc(NCc2ccco2)c1[N+](=O)[O-] do in these assays?
HIV Env fusion: -25; PGC1a acetyl inh: 4; FN deposit inh: 15; PglD inh: 1

What do the screens show for `CNC(=O)CSCc1c(Cl)cccc1Cl`?
PGC1a acetyl inh: -11; PglD inh: 4

Results for C[C@H](CO)N1C[C@H](C)[C@@H](CN(C)Cc2ccncc2)Oc2c(NS(=O)(=O)c3cccs3)cccc2C1=O ?
HIV Env fusion: -11; PGC1a acetyl inh: -1; rRNA inh HTS: 3; DENV2 CPE rescue: 34*!; FN deposit inh: 1; PglD inh: 0

Results for Cc1ccc2c(CN3CCN(S(=O)(=O)c4ccc5c(c4)OCCO5)CC3)cc(=O)oc2c1C ?
HIV Env fusion: 93*; PGC1a acetyl inh: -8; FN deposit inh: -21; PglD inh: 3

How did COc1ccc(CN2CC3(C2)CN(C(=O)CN(C)C)[C@@H](CO)c2[nH]c4cc(OC)ccc4c23)cc1 do in these assays?
HIV Env fusion: -24[16.7 µM]; rRNA inh HTS: 4; DENV2 CPE rescue: -5

How did O=C(c1cccc(F)c1)N1CC2(C1)[C@H](c1ccccc1)[C@@H](CO)N2C(=O)C1CC1 do in these assays?
PGC1a acetyl inh: 8; rRNA inh HTS: -3; DENV2 CPE rescue: 19; FN deposit inh: -4

What do the screens show for `O=[N+]([O-])c1c(Nc2ccc(O)cc2)cc(Cl)c2nonc12`?
HIV Env fusion: -324; rRNA inh HTS: -19; DENV2 CPE rescue: 6; FN deposit inh: 54*; PglD inh: 7

How did COCC#Cc1cnc2c(c1)C(=O)N([C@H](C)CO)C[C@H](C)[C@H](CN(C)Cc1ccc(F)cc1)O2 do in these assays?
HIV Env fusion: -9[16.7 µM]; PGC1a acetyl inh: -3; rRNA inh HTS: 1; DENV2 CPE rescue: 0; FN deposit inh: -12; PglD inh: -2

Results for COc1cccc(CN(C)C(=S)Nc2ccc(C)c(C)c2)c1 ?
HIV Env fusion: -10; PGC1a acetyl inh: 1; rRNA inh HTS: -25*; DENV2 CPE rescue: -6; FN deposit inh: -5

What do the screens show for `O=C(Nc1cccc(Cl)c1)N[C@@H]1CC[C@H](CCNC(=O)C2CCC2)O[C@H]1CO`?
HIV Env fusion: -15[16.7 µM]; PGC1a acetyl inh: -8; rRNA inh HTS: -2; DENV2 CPE rescue: 0; PglD inh: 0

What do the screens show for `C[C@@H]1CN([C@H](C)CO)C(=O)c2cc(NS(=O)(=O)c3cccs3)ccc2O[C@@H](C)CCCCO[C@@H]1CN(C)C(=O)CCC(F)(F)F`?
HIV Env fusion: -18[16.7 µM]; PGC1a acetyl inh: 8; rRNA inh HTS: 2; DENV2 CPE rescue: 31*; PglD inh: 7

Results for COc1ccc(C(CCNCc2ccc(N(C)C)cc2)C(C)C)cc1 (stereo not drawn) ?
HIV Env fusion: 65*; DENV2 CPE rescue: -23; FN deposit inh: 10

What do the screens show for `COc1ccc(N2C(=O)c3ccccc3NC(=O)C2C(=O)NCCc2ccccc2F)cc1` (stereo not drawn)?
HIV Env fusion: 58*; rRNA inh HTS: 10; DENV2 CPE rescue: -2

What do the screens show for `COc1ccc2c3c(n(C)c2c1)[C@H](CO)N(C(=O)C1CC1)CC31CCN(CC2CCCC2)CC1`?
rRNA inh HTS: -1; DENV2 CPE rescue: -9

Results for Cc1noc(C)c1NC(=O)Nc1ccc2c(c1)C(=O)N([C@@H](C)CO)C[C@H](C)[C@H](CN(C)Cc1ccc(Cl)c(Cl)c1)OCCCC[C@@H](C)O2 ?
HIV Env fusion: 4[16.7 µM]; PGC1a acetyl inh: -5; rRNA inh HTS: 0; DENV2 CPE rescue: 6; PglD inh: -2

How did O=C(/C=C/c1ccc(F)cc1)NC(=S)N1CCOCC1 do in these assays?
HIV Env fusion: -15; PGC1a acetyl inh: -9; rRNA inh HTS: 11; DENV2 CPE rescue: -3; FN deposit inh: 10
